Results of several laboratories.
Lines come from different studies, so protocols differ. ≈ marks a conversion by molar mass, not a printed value.
Organism: Mycobacterium tuberculosis
Observed: microbial growth
Strain: H37RV

SMILES	concentration	time	quantity	value
Fc1ccc(CCOc2cc(-c3ccccn3)nc3nncn23)cc1	–	–	MIC	> 100 µM
COc1ccc(-c2cc(C(F)(F)F)c3c(N)c(C(=O)Nc4cccc(C)c4C)sc3n2)cc1OC	–	–	IC50	> 100 µM
NC(=O)c1cncc(Cn2c(=S)[nH]c3cc(CO)c(Cl)cc3c2=O)c1	–	–	MIC90	17.2 µM (≈ 6.48 µg/mL)
NCC[C@H](O)C(=O)N[C@@H]1C[C@H](N)[C@@H](O[C@H]2O[C@H](CN)[C@@H](O)[C@H](O)[C@H]2O)[C@H](O)[C@H]1O[C@H]1O[C@H](CO)[C@@H](O)[C@H](N)[C@H]1O	2.5 µg/mL	–	inhibition	~90%
COc1ccc(-c2cc(C(F)(F)F)c3cc(C(=O)NC(C)c4ccccc4)sc3n2)cc1 (stereo not drawn)	–	–	IC50	2.5 µM
O=c1c2cc(Cl)ncc2[nH]c(=S)n1Cc1cccnc1	–	–	MIC90	17.6 µM (≈ 5.36 µg/mL)
CCc1ccc(CCNc2cc(-c3ccccn3)nc3nnc(C4CC4)n23)cc1	–	5 days	MIC	17 to 50 µM (≈ 6.54 to 19.2 µg/mL)
COc1ccc(-c2cc(C(F)(F)F)c3c(N)c(C(=O)Nc4ccc(C)c(C)c4)sc3n2)cc1	–	–	IC50	> 100 µM
O=c1[nH]c2cc(CO)c(Cl)cc2c(=O)n1Cc1cccnc1	–	–	MIC90	> 100 µM
